Screening data: PubChem, several laboratories
Most compounds without a hit are left out; they make up all but 3.8% or so of the library.
MrgX1 antag: antagonists of human MrgX1 receptor | MRGX1-HEK293 calcium flux, Fluo-4, BAM8-22 antagonism; hits give low values | B-score at 10 µM | actives 1.3% (n = 310,000) | Q96LB2 | AID 588676;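 active = calcium-response B-score plate-corrected more than 3 library SD below zero, starting fluorescence within 5 deviations, no agonist response on first addition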;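 also: peak minus trough fluorescence over baseline after final BAM8-22 challenge near maximal dose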
Target sequence (Q96LB2 whole entry, looked up): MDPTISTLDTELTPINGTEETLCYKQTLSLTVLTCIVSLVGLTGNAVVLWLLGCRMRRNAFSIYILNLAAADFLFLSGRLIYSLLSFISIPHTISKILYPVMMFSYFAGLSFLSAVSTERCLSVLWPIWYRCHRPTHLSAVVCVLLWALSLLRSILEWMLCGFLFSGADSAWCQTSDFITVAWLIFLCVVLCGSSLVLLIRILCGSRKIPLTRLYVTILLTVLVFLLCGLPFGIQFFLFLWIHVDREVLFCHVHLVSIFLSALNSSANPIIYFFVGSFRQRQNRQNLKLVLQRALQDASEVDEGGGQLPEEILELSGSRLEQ
MrgX1 PAM: allosterically activates human MrgX1 receptor signaling; Q96LB2; MrgX1-HEK293, Fluo-4 calcium flux, FDSS; hits give high values; B-score at 10 µM; actives 0.63% (n = 310,000); AID 588675;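 active = plate-corrected calcium response at least 3 library SD above typical, normal starting fluorescence, not activating the receptor alone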;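 also: compound read alongside a low EC10 to EC30 dose of BAM8-22 agonist; peak minus trough fluorescence over baseline measured at the second addition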
RGS4 block: human RGS4 inhibition | P49798 | HEK293 M3R/RGS4 inducible, Fluo-4 calcium flux; hits give high values; triggered by carbachol at its EC20 | B-score at 10 µM | actives 0.45% (n = 310,000);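 active = B-score, a plate-corrected calcium signal, over three deviations above library mean, with baseline fluorescence within five deviations of library mean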;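 also: RGS4 expression induced by doxycycline in cells with stable M3 receptor; B-score is computed from the integrated fluorescence ratio over baseline after carbachol; higher B-score means a larger calcium signal and so more RGS4 inhibition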
Target sequence (P49798 whole entry, looked up): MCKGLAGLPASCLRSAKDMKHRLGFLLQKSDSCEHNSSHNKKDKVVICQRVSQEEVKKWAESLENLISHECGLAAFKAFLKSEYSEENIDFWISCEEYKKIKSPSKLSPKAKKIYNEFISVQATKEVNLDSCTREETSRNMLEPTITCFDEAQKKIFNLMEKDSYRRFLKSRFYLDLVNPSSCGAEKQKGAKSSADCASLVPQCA
RGS4 pot: RGS4 potentiation or activation; B-score at 10 µM; AID 463111; actives 0.92% (n = 310,000); HEK293 M3R/inducible RGS4, carbachol calcium flux Fluo4; hits give low values;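 active = B-score of the integrated calcium signal more than 4 SD below the library mean, with starting fluorescence not abnormally high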;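 also: negative B-score means reduced calcium response which marks RGS4 activation or potentiation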
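System: HEK293 FlpIn-TREx cells, stable M3R, doxycycline-inducible RGS4. Timing: overnight RGS4 induction, 30 min dye load 37 °C, 20 min compound RT. Also added: carbachol, ECmax concentration. Measured by: Fluo4 fluorescence kinetic imaging of calcium. Evaluation: integrated calcium ratio converted to B score.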
MrgX1 ag: human MrgX1 receptor agonism, primary screen; AID 588627; MrgX1-HEK293 cells, Fluo-4 calcium fluorescence, agonist mode; hits give high values; actives 0.44% (n = 310,000); Q96LB2; B-score at 10 µM;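 active = calcium response B-score plate-corrected fluorescence ratio at least 3 library SD, with starting fluorescence B-score inside 5 SD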
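System: HEK293 cells stably expressing human MrgX1 receptor; Dosing: test compound in the initial addition of three; Schedule: overnight plating, then 30 min 37 °C plus 30 min room-temperature dye loading; Detection: kinetic calcium dye fluorescence, Fluo-4 NW; Controls: per-plate positive and negative controls for Z′ factor.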
Lipid droplet: modulators of hepatic lipid droplet formation; AML12 mouse hepatocytes, oleate lipid droplets, BODIPY imaging; inhibition, % at 6.5 µM; actives 0.4% (n = 240,000);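 active = lipid droplet intensity inhibited by at least 50%, with more than 500 cells counted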
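Assay system: AML12 mouse liver cells | Compound: 6.5 µM single-point dosing | Schedule: Overnight exposure | Technique: Fluorescence imaging, 20x objective, two fields per well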
Active calls of the source: *.

COc1ccc([C@@H]2[C@@H](C(=O)C(C)(C)C)N3N=Cc4ccccc4[C@@H]3C23C(=O)OC(C)(C)OC3=O)cc1OC was read as MrgX1 antag inactive, MrgX1 PAM inactive, RGS4 block inactive, RGS4 pot -7.2*, MrgX1 ag inactive and Lipid droplet 30.
`COc1ccc(C[C@H](C)NC[C@@H](O)c2ccc(O)c(NC=O)c2)cc1` gave MrgX1 antag inactive, MrgX1 PAM 7.7*, RGS4 block inactive, RGS4 pot inactive and MrgX1 ag inactive.
Screening CCc1nnc(NC(=O)CN2CCC(O)(c3ccccc3OC)CC2)s1 returned MrgX1 antag inactive, MrgX1 PAM inactive, RGS4 block inactive, RGS4 pot inactive and MrgX1 ag inactive.
`CCN(CC)S(=O)(=O)c1cc(NC(=O)COc2ccc(C#N)cc2OC)ccc1C` gave MrgX1 antag -6.8*, MrgX1 PAM inactive, RGS4 block inactive, RGS4 pot inactive, MrgX1 ag inactive and Lipid droplet -1.
For Cc1c(C(=O)N2CCCCC2)c(S(=O)(=O)Nc2ccc(F)cc2F)c(C)n1C the results were MrgX1 antag inactive, MrgX1 PAM inactive, RGS4 block inactive, RGS4 pot inactive, MrgX1 ag inactive and Lipid droplet 22.
Screening Cn1ccnc1C1CCCCN1Cc1nc(Cc2ccccc2F)no1 (configuration not stated) returned MrgX1 antag inactive, MrgX1 PAM inactive, RGS4 block inactive, RGS4 pot inactive, MrgX1 ag inactive and Lipid droplet -15.
For NS(=O)(=O)c1ccc(CCNC(=O)CNCCc2ccccc2)cc1 the results were MrgX1 antag inactive, MrgX1 PAM inactive, RGS4 block inactive, RGS4 pot inactive, MrgX1 ag inactive and Lipid droplet -1.
`O=C(NCc1ccncc1)/C(=N/O)c1ccccc1` gave MrgX1 antag -5.7*, MrgX1 PAM inactive, RGS4 block inactive, RGS4 pot inactive and MrgX1 ag inactive.
`COC(=O)Cn1c(=NC(=O)c2ccc(Cl)s2)sc2cc(C)ccc21` gave MrgX1 antag -5.9*, MrgX1 PAM inactive, RGS4 block inactive, RGS4 pot inactive, MrgX1 ag inactive and Lipid droplet 15.
For CN1/C(=C\C=Nc2ccc3ccccc3c2)C(C)(C)c2ccccc21 the results were MrgX1 antag inactive, MrgX1 PAM inactive and MrgX1 ag 83*.
`CC(C)c1ccc(NC(=S)NNC(=O)c2cccs2)cc1` gave MrgX1 antag inactive, MrgX1 PAM inactive, RGS4 block inactive, RGS4 pot inactive and MrgX1 ag inactive.
Screening N#Cc1cc2c(nc1SCc1ccc(Cl)cc1)CCCC2 returned MrgX1 antag inactive, MrgX1 PAM inactive, RGS4 block inactive, RGS4 pot -7*, MrgX1 ag inactive and Lipid droplet -4.
Fc1ccc(NC(=S)Nc2cccnc2)cc1 was read as MrgX1 antag inactive, MrgX1 PAM inactive, RGS4 block inactive, RGS4 pot inactive, MrgX1 ag inactive and Lipid droplet 8.
For Cc1ccccc1C(=O)NCCNc1ccc([N+](=O)[O-])cc1 the results were MrgX1 antag inactive, MrgX1 PAM inactive, RGS4 block inactive, RGS4 pot inactive, MrgX1 ag inactive and Lipid droplet 2.
Screening Cc1cccc(-c2cc(C(=O)Nc3c(C)n(C)n(-c4ccccc4)c3=O)c3ccccc3n2)c1 returned MrgX1 antag inactive, MrgX1 PAM 6.6*, RGS4 block inactive, RGS4 pot -8.5*, MrgX1 ag inactive and Lipid droplet -44.
Cc1nc2ccccc2nc1N1CCCC1 was read as MrgX1 antag inactive, MrgX1 PAM inactive, RGS4 block inactive, RGS4 pot inactive, MrgX1 ag inactive and Lipid droplet -12.
Screening Cc1cc(C)cc(N(CCC#N)C(=O)COC(=O)c2ccccc2SCC(=O)N2CCCC2)c1 returned MrgX1 antag inactive, MrgX1 PAM inactive, RGS4 block inactive, RGS4 pot -7.1*, MrgX1 ag inactive and Lipid droplet -18.
Cc1ccc(N2C3=C(C(=O)CC(C)(C)C3)C(c3cn(C)nc3C)C3=C2CC(C)(C)CC3=O)cc1 was read as MrgX1 antag -6.6*, MrgX1 PAM inactive, RGS4 block inactive, RGS4 pot inactive and MrgX1 ag inactive.
Screening CCCCN(C)CC(O)Cn1cc(/C=C/C(=O)c2ccc(C)cc2)c2ccccc21 (configuration not stated) returned MrgX1 antag -5.4*, MrgX1 PAM inactive, RGS4 block inactive, RGS4 pot inactive, MrgX1 ag inactive and Lipid droplet -6.
`CCOC(=O)c1c(NC(=O)Cn2cnc([N+](=O)[O-])n2)sc(C)c1C` gave MrgX1 antag inactive, MrgX1 PAM inactive, RGS4 block inactive, RGS4 pot inactive, MrgX1 ag inactive and Lipid droplet -5.
For Cc1ccc2c(CN3CCCc4ccccc43)cc(=O)oc2c1C the results were MrgX1 antag inactive, MrgX1 PAM inactive, RGS4 block inactive, RGS4 pot inactive, MrgX1 ag inactive and Lipid droplet 2.
For COc1ccc(NC(=O)C(=O)NNC(=O)C(C)Oc2ccc(Cl)cc2Cl)cc1 (configuration not stated) the results were MrgX1 antag -6.2*, MrgX1 PAM inactive, RGS4 block inactive, RGS4 pot inactive, MrgX1 ag inactive and Lipid droplet 2.
COc1ccc(CCN=C(C)C2=C(O)C(c3ccccc3)OC2=O)cc1OC (configuration not stated) was read as MrgX1 antag inactive, MrgX1 PAM inactive, RGS4 block inactive, RGS4 pot inactive, MrgX1 ag inactive and Lipid droplet 4.
`COc1ccccc1N=c1oc2cc(O)ccc2cc1C(N)=O` gave MrgX1 antag inactive, MrgX1 PAM inactive, RGS4 block inactive, RGS4 pot inactive and MrgX1 ag inactive.
For Nc1cc2c3c(cccc3c1)C(=O)N(CCN1CCCC1)C2=O the results were MrgX1 antag -4.7*, MrgX1 PAM inactive, RGS4 block inactive, RGS4 pot inactive, MrgX1 ag inactive and Lipid droplet inconclusive.
For CCCCn1c(NC(=O)c2ccc(F)cc2)c(C#N)c2nc3ccccc3nc21 the results were MrgX1 antag inactive, MrgX1 PAM inactive, RGS4 block inactive, RGS4 pot inactive and MrgX1 ag 54*.
`Cc1oc2c(C)c3oc(=O)c(CCC(=O)NCCCN4CCCC4=O)c(C)c3cc2c1C` gave MrgX1 antag inactive, MrgX1 PAM inactive, RGS4 block inactive, RGS4 pot inactive and MrgX1 ag inactive.
